Legend:
Raji [1] = assay: Inhibition of TPA-induced EBV-early antigen activation in human Raji cells assessed as early antigen activation at 32 nmol after 48 hrs relative to control; type: cell-based; parameters: scale not given: the % may be the effect or the level left; conditions: human gammaherpesvirus 4
Method in brief: (§1)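 Raji cells at 10^6 cells/mL are harvested and induced in RPMI 1640/10% FCS with 4 mM n-butyric acid and 32 pmol TPA (20 ng/mL). Compound is added in DMSO at 32, 16, 3.2 or 0.32 nmol (mol ratio to TPA). After 48 h at 37 °C, EA-positive cells are counted blind (≥500 cells) as % versus TPA-only control ± SD. IC50 is the mol ratio to TPA giving 50% inhibition.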

Raji [2] = assay: Inhibition of TPA-induced EBV-early antigen activation in human Raji cells assessed as early antigen activation at 0.32 nmol after 48 hrs relative to control; type: cell-based; parameters: scale not given: the % may be the effect or the level left; conditions: human gammaherpesvirus 4; method in brief: as §1
Raji [3] = assay: Inhibition of TPA-induced EBV-early antigen activation in human Raji cells assessed as early antigen activation at 16 nmol after 48 hrs relative to control; type: cell-based; parameters: scale not given: the % may be the effect or the level left; conditions: human gammaherpesvirus 4; method in brief: as §1
Raji [4] = assay: Inhibition of TPA-induced EBV-early antigen activation in human Raji cells assessed as early antigen activation at 3.2 nmol after 48 hrs relative to control; type: cell-based; parameters: scale not given: the % may be the effect or the level left; conditions: human gammaherpesvirus 4; method in brief: as §1
[5] = Inhibition of TPA-induced EBV-early antigen activation in human Raji cells assessed as early antigen activation after 48 hrs relative to control; type: cell-based, human gammaherpesvirus 4; method in brief: as §1
[6] = Cytotoxicity against human Raji cells assessed as cell viability at 3.2 nmol after 48 hrs by trypan blue staining; type: cell-based; conditions: read-out: Activity
Method in brief: (§2)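 Raji cells grown to 106 cells/mL, pelleted and resuspended in RPMI 1640 with 10% FCS plus 4 mM n-butyric acid and 32 pmol TPA (20 ng/mL in DMSO), with test compound in DMSO (32, 16, 3.2 or 0.32 nmol; 1000–10 mol ratio/TPA). Viability counted after 48 h at 37 °C by hemocytometer with Trypan Blue; at least 60% survival required.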

[7] = Cytotoxicity against human Raji cells assessed as cell viability at 0.32 nmol after 48 hrs by trypan blue staining; type: cell-based; conditions: read-out: Activity; method in brief: as §2
[8] = Cytotoxicity against human Raji cells assessed as cell viability at 32 nmol after 48 hrs by trypan blue staining; type: cell-based; conditions: read-out: Activity; method in brief: as §2
[9] = Cytotoxicity against human Raji cells assessed as cell viability at 16 nmol after 48 hrs by trypan blue staining; type: cell-based; conditions: read-out: Activity; method in brief: as §2

Structure (SMILES): CCCc1cc(=O)oc2c(C(=O)C(C)CC)c(O)c(CC=C(C)C)c(O)c12 (stereo not given)
- Activity (Raji [1]): 0%
- Activity (Raji [2]): 84.2%
- Activity (Raji [3]): 13.7%
- Activity (Raji [4]): 50.6%
- IC50 [5]: 170 molar ratio
- viability at 48 h, 3.2 nmol [6]: > 80%
- viability at 48 h, 0.32 nmol [7]: > 80%
- viability at 48 h, 32 nmol [8]: 60%
- viability at 48 h, 16 nmol [9]: > 80%

Structure (SMILES): C/C=C(\C)C(=O)c1c(OC)c2c(c3c(CCC)cc(=O)oc13)OC(C)(C)C=C2
- Activity (Raji [1]): 0%
- Activity (Raji [2]): 90.8%
- Activity (Raji [3]): 19.5%
- Activity (Raji [4]): 62.5%
- IC50 [5]: 268 molar ratio
- viability at 48 h, 3.2 nmol [6]: > 80%
- viability at 48 h, 0.32 nmol [7]: > 80%
- viability at 48 h, 32 nmol [8]: 60%
- viability at 48 h, 16 nmol [9]: > 80%

Structure (SMILES): CC1=C(/C=C/C(C)=C/C=C/C(C)=C/C=C/C=C(C)/C=C/C=C(C)/C=C/C2=C(C)CCCC2(C)C)C(C)(C)CCC1 [BETA CAROTENE]
- Activity (Raji [1]): 9.1%
- Activity (Raji [2]): 100%
- IC50 [5]: 400 molar ratio

Structure (SMILES): CCCc1cc(=O)oc2c(C(=O)c3ccccc3)c(O)c3c(c12)OC(C)(C)C=C3 [BRASIMARIN A]
- Activity (Raji [1]): 0%
- Activity (Raji [2]): 93.8%
- Activity (Raji [3]): 33.3%
- Activity (Raji [4]): 72.1%
- IC50 [5]: 349 molar ratio
- viability at 48 h, 3.2 nmol [6]: > 80%
- viability at 48 h, 0.32 nmol [7]: > 80%
- viability at 48 h, 32 nmol [8]: 70%
- viability at 48 h, 16 nmol [9]: > 80%

Structure (SMILES): CCC(C)C(=O)c1c(O)c2c(c3c(-c4ccccc4)cc(=O)oc13)OC(C(C)(C)O)C2 (stereo not given) [BRASIMARIN B]
- Activity (Raji [1]): 0%
- Activity (Raji [2]): 92.5%
- Activity (Raji [3]): 32.6%
- Activity (Raji [4]): 71.6%
- IC50 [5]: 342 molar ratio
- viability at 48 h, 3.2 nmol [6]: > 80%
- viability at 48 h, 0.32 nmol [7]: > 80%
- viability at 48 h, 32 nmol [8]: 70%
- viability at 48 h, 16 nmol [9]: > 80%

Structure (SMILES): CC(C)=CCc1c2c(c3oc(=O)cc(-c4ccccc4)c3c1O)C(=O)[C@H](C)[C@@H](C)O2 [BRASIMARIN C]
- Activity (Raji [1]): 0%
- Activity (Raji [2]): 93.8%
- Activity (Raji [3]): 33.3%
- Activity (Raji [4]): 70.2%
- IC50 [5]: 348 molar ratio
- viability at 48 h, 3.2 nmol [6]: > 80%
- viability at 48 h, 0.32 nmol [7]: > 80%
- viability at 48 h, 32 nmol [8]: 70%
- viability at 48 h, 16 nmol [9]: > 80%

Structure (SMILES): CCCc1cc(=O)oc2c3c(c4c(c12)OC(C)(C)C=C4)O[C@H](C)[C@@H](C)[C@@H]3O [CALANOLIDE A]
- Activity (Raji [1]): 0%
- Activity (Raji [2]): 92.5%
- Activity (Raji [3]): 27.7%
- Activity (Raji [4]): 66.6%
- IC50 [5]: 290 molar ratio
- viability at 48 h, 3.2 nmol [6]: > 80%
- viability at 48 h, 0.32 nmol [7]: > 80%
- viability at 48 h, 32 nmol [8]: 60%
- viability at 48 h, 16 nmol [9]: > 80%

Structure (SMILES): CCCc1cc(=O)oc2c3c(c4c(c12)OC(C)(C)C=C4)O[C@H](C)[C@H](C)[C@@H]3O [CALANOLIDE C]
- Activity (Raji [1]): 0%
- Activity (Raji [2]): 94.3%
- Activity (Raji [3]): 35.1%
- Activity (Raji [4]): 74%
- IC50 [5]: 351 molar ratio
- viability at 48 h, 3.2 nmol [6]: > 80%
- viability at 48 h, 0.32 nmol [7]: > 80%
- viability at 48 h, 32 nmol [8]: 70%
- viability at 48 h, 16 nmol [9]: > 80%

Structure (SMILES): CC1(C)C=Cc2c(O)c(C(=O)c3ccccc3)c3oc(=O)cc(-c4ccccc4)c3c2O1 [CALANONE]
- Activity (Raji [1]): 0%
- Activity (Raji [2]): 93.3%
- Activity (Raji [3]): 32.3%
- Activity (Raji [4]): 73.1%
- IC50 [5]: 347 molar ratio
- viability at 48 h, 3.2 nmol [6]: > 80%
- viability at 48 h, 0.32 nmol [7]: > 80%
- viability at 48 h, 32 nmol [8]: 70%
- viability at 48 h, 16 nmol [9]: > 80%

Source: ChEMBL document CHEMBL1150675, “Chemical constituents of Calophyllum brasiliense. 2. Structure of three new coumarins and cancer chemopreventive activity of 4-substituted coumarins” (J Nat Prod, 2003)
